In ChEMBL document CHEMBL5385940 (J Nat Prod, 2024):
Activity calls are given as the source filed them. No cut-off for these calls is given here.

What was measured:
[1] = Cytotoxicity against mouse 3T3-L1 cells assessed as cell viability at 5 uM incubated for 48 hrs by CCK-8 assay relative to control; type: toxicity, cell-based; conditions: read-out: Activity
Procedure, shortened: (§1)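 3T3-L1 preadipocytes seeded at 1 × 10^3 cells/well and left 12 h, then exposed to alkaloids for 48 h. Viability by CCK-8, absorbance at 450 nm, relative to control. Lovastatin 5 μM included. Mean ± SD, n = 3.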

[2] = Cytotoxicity against mouse 3T3-L1 cells assessed as cell viability at 10 uM incubated for 48 hrs by CCK-8 assay relative to control; type: toxicity, cell-based; conditions: read-out: Activity; procedure, shortened: as §1
[3] = Cytotoxicity against mouse 3T3-L1 cells assessed as cell viability at 25 uM incubated for 48 hrs by CCK-8 assay relative to control; type: toxicity, cell-based; conditions: read-out: Activity; procedure, shortened: as §1
[4] = Cytotoxicity against mouse 3T3-L1 cells assessed as cell viability at 100 uM incubated for 48 hrs by CCK-8 assay relative to control; type: toxicity, cell-based; conditions: read-out: Activity; procedure, shortened: as §1
[5] = Cytotoxicity against mouse 3T3-L1 cells assessed as cell viability at 50 uM incubated for 48 hrs by CCK-8 assay relative to control; type: toxicity, cell-based; conditions: read-out: Activity; procedure, shortened: as §1
[6] = Cytotoxicity against mouse 3T3-L1 cells assessed as cell viability at 15 uM incubated for 48 hrs by CCK-8 assay relative to control; type: toxicity, cell-based; conditions: read-out: Activity; procedure, shortened: as §1
[7] = Cytotoxicity against mouse 3T3-L1 cells transfected with Lenti-PPARgamma-Luc reporter assessed as cell viability at 30 uM incubated for 48 hrs by CCK-8 assay relative to control; type: toxicity, cell-based; conditions: read-out: Activity
Procedure, shortened: (§2)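 3T3-L1-Lenti-PPARγ-Luc reporter cells (lentivirus-transduced) exposed to alkaloids at a range of concentrations. Viability by CCK-8, absorbance at 450 nm, relative to control, used to set maximum noncytotoxic concentrations. Triplicate.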

[8] = test system: 3T3-L1; assay: Anti-adipogenic activity in mouse 3T3-L1 preadipocytes assessed as inhibition of lipid accumulation incubated for 6 days by Nile Red staining based fluorescence microscopic analysis; type: functional, cell-based; conditions: time 6.0 day
[9] = Cytotoxicity against mouse 3T3-L1 cells transfected with Lenti-PPARgamma-Luc reporter assessed as cell viability at 15 uM incubated for 48 hrs by CCK-8 assay relative to control; type: toxicity, cell-based; conditions: read-out: Activity; procedure, shortened: as §2
[10] = Cytotoxicity against mouse 3T3-L1 cells transfected with Lenti-PPARgamma-Luc reporter assessed as cell viability at 10 uM incubated for 48 hrs by CCK-8 assay relative to control; type: toxicity, cell-based; conditions: read-out: Activity; procedure, shortened: as §2
[11] = Cytotoxicity against mouse 3T3-L1 cells transfected with Lenti-PPARgamma-Luc reporter assessed as cell viability at 0.1 uM incubated for 48 hrs by CCK-8 assay relative to control; type: toxicity, cell-based; conditions: read-out: Activity; procedure, shortened: as §2
[12] = Cytotoxicity against mouse 3T3-L1 cells transfected with Lenti-PPARgamma-Luc reporter assessed as cell viability at 20 uM incubated for 48 hrs by CCK-8 assay relative to control; type: toxicity, cell-based; conditions: read-out: Activity; procedure, shortened: as §2
[13] = test system: 3T3-L1; assay: Inhibition of adipogenesis in mouse 3T3-L1 cells assessed as downregulation of PPARgamma relative protein level […] by Western blot analysis; type: functional, cell-based
Procedure, shortened: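 Differentiated 3T3-L1 adipocytes treated with alkaloids at several doses. Lysed in RIPA with PMSF on ice for 30 min. Proteins transferred to PVDF and blocked with 5% skim milk for 2 h at 25 °C. Primary antibody 2 h, HRP secondary 1 h. PPARγ protein level expressed relative to control. n = 3.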

[14] = test system: 3T3-L1; assay: Anti-adipogenic activity in mouse 3T3-L1 cells transfected with Lenti-PPARgamma-Luc reporter assessed as inhibition of PPARgamma expression by luminescence based microplate reader analysis; type: functional, cell-based
[15] = Cytotoxicity against mouse 3T3-L1 cells transfected with Lenti-PPARgamma-Luc reporter assessed as cell viability at 1 uM incubated for 48 hrs by CCK-8 assay relative to control; type: toxicity, cell-based; conditions: read-out: Activity; procedure, shortened: as §2
[16] = Cytotoxicity against mouse 3T3-L1 cells transfected with Lenti-PPARgamma-Luc reporter assessed as cell viability at 25 uM incubated for 48 hrs by CCK-8 assay relative to control; type: toxicity, cell-based; conditions: read-out: Activity; procedure, shortened: as §2
[17] = Cytotoxicity against mouse 3T3-L1 cells transfected with Lenti-PPARgamma-Luc reporter assessed as cell viability at 5 uM incubated for 48 hrs by CCK-8 assay relative to control; type: toxicity, cell-based; conditions: read-out: Activity; procedure, shortened: as §2
[18] = Cytotoxicity against mouse 3T3-L1 cells assessed as cell viability at 20 uM incubated for 48 hrs by CCK-8 assay relative to control; type: toxicity, cell-based; conditions: read-out: Activity; procedure, shortened: as §1

## COc1cc2c(cc1O)C(Cc1ccc(O)c(-c3c(O)c(OC)cc4c3C(Cc3ccc(O)cc3)N(C)CC4)c1)N(C)CC2 (stereo unspecified)
[1]
  viability at 48 h, 5 µM: > 80%
[2]
  viability at 48 h, 10 µM: > 80%
[3]
  viability at 48 h, 25 µM: > 80%
[4]
  viability at 48 h, 100 µM: > 80%
[5]
  viability at 48 h, 50 µM: > 80%

## COc1cc2c(cc1OC)[C@@H](Cc1ccc(O)c(Oc3cc4c(cc3OC)CCN(C)[C@@H]4Cc3ccc(O)cc3)c1)N(C)CC2
[1]
  viability at 48 h, 5 µM: > 80%
[6]
  viability at 48 h, 15 µM: > 80%
[7]
  viability at 48 h, 30 µM: < 80%
[8]
  Activity: Dose-Dependent Effect
[2]
  viability at 48 h, 10 µM: > 80%
[9]
  viability at 48 h, 15 µM: > 80%
[3]
  viability at 48 h, 25 µM: < 80%
[10]
  viability at 48 h, 10 µM: > 80%
[11]
  viability at 48 h, 0.1 µM: > 80%
[12]
  viability at 48 h, 20 µM: < 80%
[13]
  inhibition: Active
[14]
  Activity: Dose-Dependent Effect
[15]
  viability at 48 h, 1 µM: > 80%
[16]
  viability at 48 h, 25 µM: < 80%
[17]
  viability at 48 h, 5 µM: > 80%
[18]
  viability at 48 h, 20 µM: > 80%
